# E-sel inducer = induces E-selectin expression in human endothelial cells. P16581. HUVEC E-selectin immunofluorescence imaging; normalized: neutral wells 0, TNF-alpha wells 100. activation, % at 7.58 µM. 260,000 compounds, 0.37% hits. AID 686992;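 active means mean E-selectin-positive cell signal at least 10% of the positive control, reached in at least 60% of replicates, without over 20% cell loss; inconclusive means no rule given, readout overlaps actives, possibly toxicity-flagged; inactive means the rest, including those meeting only one limit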
# Target sequence (P16581 whole entry, looked up): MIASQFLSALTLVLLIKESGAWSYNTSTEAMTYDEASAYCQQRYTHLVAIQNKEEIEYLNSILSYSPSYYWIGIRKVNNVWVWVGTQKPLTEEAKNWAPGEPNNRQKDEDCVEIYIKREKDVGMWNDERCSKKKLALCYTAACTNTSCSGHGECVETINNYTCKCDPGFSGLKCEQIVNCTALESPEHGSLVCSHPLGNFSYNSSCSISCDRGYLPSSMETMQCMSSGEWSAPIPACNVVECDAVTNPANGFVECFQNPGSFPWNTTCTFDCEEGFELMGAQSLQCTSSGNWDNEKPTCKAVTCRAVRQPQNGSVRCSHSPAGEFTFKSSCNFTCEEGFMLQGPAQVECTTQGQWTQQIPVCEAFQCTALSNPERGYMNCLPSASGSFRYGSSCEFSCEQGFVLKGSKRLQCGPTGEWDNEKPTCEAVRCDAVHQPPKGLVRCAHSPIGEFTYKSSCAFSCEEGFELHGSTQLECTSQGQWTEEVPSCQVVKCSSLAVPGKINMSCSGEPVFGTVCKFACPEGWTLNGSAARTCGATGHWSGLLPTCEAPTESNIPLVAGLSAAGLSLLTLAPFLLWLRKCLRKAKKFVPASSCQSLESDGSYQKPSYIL
#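 Assay system: HUVEC, human umbilical vein endothelial cells / Amount: 3,000 HUVEC/well / Controls: TNF-alpha positive control, DMSO neutral control / Compound dosing: single concentration / Medium: EGM-2 over gelatin coat / Evaluation: percent E-selectin-positive cells / Signal: immunofluorescence imaging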
# Cneo AK release = causes C. neoformans cell lysis; AID 651654; lysis activity, % at 15 µM; adenylate kinase release luminescence, 4 h; normalised: neutral wells 0, clomiphene wells 100; 360,000 compounds, 0.2% hits;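 active means mean lysis activity across replicates of at least 80%, whatever share of replicates individually reach that level; inactive means mean lysis activity below 80%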
#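 Material: C. neoformans cells | Amount: Yeast cell density of 5 × 10^6 cells/mL | Medium: Fresh YPD growth medium | Dosing: Single dose | Times: Static 4 h at 37 °C with compound, 1 h detection | Detection: AK luminescence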
# Ecoli rRNA inh = selective bacterial rRNA inhibition in E. coli; E. coli WT GFP vs humanized-ribosome RFP mutants, fluorescence, 24 h; hits give low values; DMSO median 0, no signal -100; GFP signal change (wild-type ribosome), % (test concentration not listed); 350,000 compounds, 1.6% hits;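 active means significant combined selectivity score with lowered wild-type GFP, culture density cut under 30%, mutant RFP and density less affected; inactive means any of these conditions unmet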
# DENV2 CPE = DENV2-induced cell death inhibition | DENV2-infected cells, cytopathic effect rescue, plate reader | CPE inhibition, % at 9.99 µM | 350,000 compounds, 1.7% hits | AID 651640; in the data active means CPE inhibition above about 20%, passing the limit was not always enough; inconclusive means no clear call, values can overlap the other calls; tested in BHK-21 cells
# miR122 inh = miR-122 inhibition in Huh7 cells. Huh7 miR-122 Renilla luciferase sensor, 48 h; neutral wells = 0, positive control = 100. 340,000 compounds, 0.3% hits. activation (reporter increase), % at 12.5 µM;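 active means mean replicate activation score at least 90 and every replicate individually at or above 90; inconclusive means only one of the two criteria met; inactive means neither criterion met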;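 further: higher luciferase means less miR-122 activity so hits act as miR-122 inhibitors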
# HepG2 tox = kills or reduces viability of HepG2 cells; shares compounds with Ecoli rRNA inh; AID 743480; 30 tested, under 10 active; ATP luminescence, 72 h; activity change, negative = cytotoxicity, unspecified at 26 µM;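 active means compounds whose fitted half-maximal signal-loss concentration is at most twice their highest valid dose; inconclusive means flat curve with 30 to 70% signal loss, or poor fit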
# AID977621 = wild-type E. coli growth inhibition versus H69 humanized strain – H69 mutant RFP, wild-type GFP, cherry-pick, dose response; shares compounds with Ecoli rRNA inh; fluorescence, 24 h; activity change, negative = inhibition at 50 µM; 1,900 tested, under 10 active; AID 977621;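 active means Wild-type ribosome reporter drop at least double the humanized mutant ribosome reporter drop, growth loss under a set limit; inconclusive means no clear call, values can overlap the other calls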;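 further: wild-type GFP and H69 mutant RFP strains grown together 50/50 in each well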
# AID977628 = growth of wild-type and h24-humanized E. coli strains – h24 mutant RFP vs wild-type GFP, cherry-pick, dose response. shares compounds with Ecoli rRNA inh. 1,900 tested, under 10 active. E. coli WT GFP strain growth, fluorescence, 24 h. activity change, negative = inhibition at 50 µM. AID 977628;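 active means compound lowering the normal-ribosome reporter at least twice as much as the humanized-ribosome reporter, growth loss under a set limit; inconclusive means no clear call, values can overlap the other calls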;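 further: wild-type GFP and h24 humanized RFP strains co-cultured 1 to 1 per well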
# Numbers stand for hits; - = inactive; ? = inconclusive; . = no result given; ! = repeats disagree. Only some compounds are listed: those with a hit (about 3.1% of all), similar ones and a draw of the others.
SMILES,E-sel inducer,Cneo AK release,Ecoli rRNA inh,DENV2 CPE,miR122 inh,AID977621,AID977628,others
CCOc1cc(/C=C(\CC(=O)O)c2nc3ccccc3s2)ccc1OC,-,.,-20.5,-,.,-,-,
COC(=O)C[C@H]1CC[C@@H]2[C@H](COC[C@@H](O)CN2C(=O)Nc2cccc(F)c2)O1,-,-,-,-,-,.,.,
CC(Oc1ccc(Cl)cc1Cl)C(=O)Nn1cnnc1 (stereo not drawn),.,-,.,.,-,.,.,
CC1CCCCN1CC(O)COCCC12CC3CC(CC(C3)C1)C2 (stereo not drawn),-,-,-28.7,-,-,-,.,
Cc1ccc(Nc2nc(C(=O)NCC3CCCO3)cs2)cc1 (stereo not drawn),-,.,-42.4,-,.,-,-,
Cc1ccnc(NC(=O)c2ccc([N+](=O)[O-])o2)c1,.,-,.,.,-,.,.,
CO[C@@H]1CN(C)C(=O)c2ccc(NC(=O)c3nc4ccccc4s3)cc2OC[C@@H](C)N(Cc2ccncc2)C[C@@H]1C,-,-,-25,-,.,.,?,
O=C(NCc1ccco1)c1ccc(COc2cccc3ccccc23)cc1,-,-,-23.8,.,-,-,.,
c1coc(CSc2ncnc3c2oc2ccccc23)c1,.,-,-22.9,-,-,-,-,
O=C(N=Nc1c(O)[nH]c2ccc([N+](=O)[O-])cc12)c1ccccc1[N+](=O)[O-],-,-,-,-,-,.,.,
Cc1[nH]c(=S)sc1Cc1ccc(Cl)c(Cl)c1,.,.,-39.6,.,.,.,.,HepG2 tox=-
c1ccc2oc(-c3[nH]ncc3CN(Cc3ccncc3)CC3CCCO3)cc2c1 (stereo not drawn),-,-,-,-,-,.,.,
CN(C)S(=O)(=O)c1cccc(NC(=O)c2ccc3c(c2)S(=O)(=O)N=C2CCCCCN23)c1,-,-,-19.8,-,-,-,-,
CCCNC(=O)N1CC2(CCN(Cc3ccncc3)CC2)c2c(n(C)c3cc(OC)ccc23)[C@@H]1CO,.,.,-,.,.,.,.,
Clc1cccc(Cc2c(-c3ccco3)nc3c4ccccc4ccn23)c1,.,.,.,-,.,.,.,
CC(C)OC(=O)C[N+](C)(C)CCN1C(=O)C2C(c3ccccc3)C=CC(c3ccccc3)C2C1=O (stereo not drawn),.,.,-34,-,.,-,-,
Nc1c(-c2ccccc2)c(CSc2nc3ccccc3[nH]2)nn1-c1cccc(Cl)c1,-,.,.,-,.,.,.,
C[C@H](CO)N1C[C@H](C)[C@@H](CN(C)Cc2ccncc2)OCc2ccccc2-c2c(n(C)c3ccccc23)C1=O,-,-,-21.9,-,.,-,.,
O=C1NC[C@@H](CCCCN2C[C@H](Cc3ccccc3)N(CC3CCCCC3)C(=O)C2=O)N(CCc2ccc(O)cc2)C1=O,-,.,-,-,.,.,.,
COc1ccc(Br)c(-c2nc(CS(=O)(=O)c3ccc(F)cc3)no2)c1,.,.,-27,-,.,.,-,
CC[C@H]1C/C=C\C[C@H](c2ccc(OC)cc2OC)NC(=O)[C@H](C)CC(=O)N1,.,.,-,.,.,.,.,
O=C(Cc1ccc(NC(=O)C2CCCN(C(=O)CCc3ccccc3)C2)cc1)Nc1cccc(C(=O)N2CCCCC2)c1 (stereo not drawn),-,-,-,?,.,.,.,
O=C(Nc1ncccn1)c1ccc([N+](=O)[O-])o1,.,.,-18,-,.,-,?,
COc1ccc(-c2ccc3n(c2=O)C[C@@H]2[C@@H](CO)[C@H](C(=O)N4CCCCC4)[C@H]3N2C)cc1,-,-,-,-,-,.,.,
COc1ccc(Oc2ccc(C(F)(F)F)cc2NC(=O)CC(CC(=O)O)c2ccccc2)cc1 (stereo not drawn),-,-,-35.6,?,-,-,.,
SMILES,E-sel inducer,Cneo AK release,Ecoli rRNA inh,DENV2 CPE,miR122 inh,AID977621,AID977628,others
C[C@H](CO)N1C[C@H](C)[C@H](CN(C)C(=O)Nc2ccc(F)cc2)Oc2cc(/C=C/c3ccccc3)ccc2S1(=O)=O,.,-,.,-,-,.,.,
Cc1cc(NC(=O)CSc2nc(CCC3CCCC3)nc3ccccc23)no1,.,-,.,.,-,.,.,
O=C(CC1C(=O)N(c2ccc(Cl)cc2)C(=S)N1CCc1ccncc1)Nc1ccc(F)cc1 (stereo not drawn),.,-,-21,-,-,-,.,
N#Cc1nc(Cc2ccccc2)oc1N1CCCC1,.,.,-23.0,.,.,.,?,
COc1ccc(C(=O)Nc2cccc3ccccc23)cc1,-,-,-18.7,-,.,-,-,
N#C[C@H]1[C@@H](c2ccc(C#Cc3ccccc3F)cc2)[C@H](CO)N1C(=O)C1CCC1,-,-,-,-,.,.,.,
CCCC#Cc1ccc2c(c1)[C@H]1[C@H](CCN1S(=O)(=O)c1ccc(C)cc1)[C@H](CO)N2C,-,-,-,-,-,.,.,
CN(Cc1ccc(F)cc1)C(=O)CN1CCN(S(=O)(=O)c2ccc3c(c2)OCCCO3)CC1,-,-,-17.6,-,-,.,?,
C[C@H]1CN([C@@H](C)CO)C(=O)c2c(c3ccccc3n2C)-c2ccccc2CO[C@@H]1CN(C)Cc1ccncc1,-,-,-28.9,-,.,.,-,
Brc1ccc(-c2nc3c4ccccc4ccn3c2Cc2ccccc2)cc1,-,.,-21.9,-,-,-,-,
CCN(C(=O)COC(=O)CCc1ccccc1)c1ccccc1,.,-,-33.7,-,-,.,-,
CO[C@H]1CN(C)C(=O)c2cc(NS(=O)(=O)CC(F)(F)F)ccc2OC[C@@H](C)N(CCC(F)(F)F)C[C@@H]1C,-,-,-,-,-,.,.,
O=C(Nc1cccc2ccccc12)c1ccc([N+](=O)[O-])o1,?,-,-19,-,.,?,.,
COc1ccc2c3c([nH]c2c1)[C@H](CO)N(C(C)=O)CC31CN(C(C)=O)C1,-,.,-,-,.,.,.,
Cc1cc(Cl)ccc1OCCCC(=O)OCC(N)=O,?,-,-18.1,-,-,-,?,
COC(=O)C[C@H]1CC[C@@H]2[C@H](COC[C@@H](O)CN2S(=O)(=O)c2ccc(F)cc2)O1,-,-,-,-,-,.,.,
CO[C@H]1CN(C)C(=O)c2cc(NC(C)=O)ccc2OC[C@@H](C)N(Cc2cccnc2)C[C@H]1C,-,-,-,.,-,.,.,
COc1ccc(-n2nnnc2SCC(=O)c2ccc(O)c(O)c2)cc1,.,-,.,.,-,.,.,
c1ccc(CSCc2ccccc2)cc1,.,-,-25.2,?,-,-,-,
Cn1cc(CN2CCCC(C(=O)Nc3cccc(-c4cc5ccccc5[nH]4)c3)C2)cn1 (stereo not drawn),.,-,-32.6,-,-,-,-,
COc1cccc(CN2CC3(CCN(Cc4ccccn4)CC3)c3c([nH]c4cc(OC)ccc34)[C@@H]2CO)c1,-,.,-,-,.,.,.,

# Compound activity from PubChem.
